Measured values taken from ChEMBL document CHEMBL3046951, “Volatile constituents from the leaves of Callicarpa japonica Thunb. and their antibacterial activities” (2004).

Tests used:
Assay type in all cases: functional
Listeria monocytogenes [1] = assay: Antimicrobial activity against Listeria monocytogenes ATCC 19111 assessed as growth inhibition rate at 1470.8 mg/l after 72 hr by spectrophotometry; conditions: ATCC 19111, 72 h, read-out: GI
Summary of the method: (§1)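 L. monocytogenes was grown at 30 °C in tryptic soy broth, subcultured for 18 h, and exposed to pure volatile compounds (>95% purity). Growth was followed by Bioscreen C optical density every 24 h for 72 h against a 10% Tween 80 control.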

Staphylococcus aureus [2] = assay: Antimicrobial activity against Staphylococcus aureus ATCC 25923 assessed as growth inhibition rate at 1470.8 mg/l after 72 hr by spectrophotometry; conditions: ATCC 25923, 72 h, read-out: GI
Bacillus cereus [3] = assay: Antimicrobial activity against Bacillus cereus ATCC 11778 assessed as growth inhibition rate at 1470.8 mg/l after 72 hr by spectrophotometry; conditions: ATCC 11778, 72 h, read-out: GI
Summary of the method: (§2)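 Pure volatile compounds (purity >95%; one at 90%) were tested against B. cereus ATCC 11778. The strain was grown at 30 °C in nutrient broth for 24 h, then subcultured for 18 h. Optical density was read in a Bioscreen C every 24 h for 72 h, with 10% Tween 80 as the control.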

Escherichia coli [4] = assay: Antimicrobial activity against Escherichia coli O157:H7 ATCC 43894 assessed as growth inhibition rate at 1470.8 mg/l after 72 hr by spectrophotometry; conditions: O157:H7 ATCC 43894, 72 h, read-out: GI
Vibrio parahaemolyticus [5] = assay: Antimicrobial activity against Vibrio parahaemolyticus ATCC 33844 assessed as growth inhibition rate at 1470.8 mg/l after 72 hr by spectrophotometry; conditions: ATCC 33844, 72 h, read-out: GI
Salmonella typhimurium [6] = assay: Antimicrobial activity against Salmonella enterica subsp. enterica serovar Typhimurium ATCC 14028 assessed as growth inhibition rate at 1470.8 mg/l after 72 hr by spectrophotometry; conditions: ATCC 14028, 72 h, read-out: GI
Summary of the method: (§3)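 Salmonella Typhimurium ATCC 14028 grown in nutrient broth at 30 °C, precultured 24 h, then subcultured 1:100 for 18 h before testing. Single volatile compounds (>95% pure) were added. OD was read every 24 h over 72 h in a Bioscreen C, with 10% Tween 80 as the comparison control.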

Bacillus cereus [7] = assay: Antimicrobial activity against Bacillus cereus ATCC 11778 assessed as growth inhibition rate at 3.8 mg/l after 72 hr by spectrophotometry; conditions: ATCC 11778, 72 h, read-out: GI; summary of the method: as §2
Escherichia coli [8] = assay: Antimicrobial activity against Escherichia coli O157:H7 ATCC 43894 assessed as growth inhibition rate at 3.8 mg/l after 72 hr by spectrophotometry; conditions: O157:H7 ATCC 43894, 72 h, read-out: GI
Vibrio parahaemolyticus [9] = assay: Antimicrobial activity against Vibrio parahaemolyticus ATCC 33844 assessed as growth inhibition rate at 3.8 mg/l after 72 hr by spectrophotometry; conditions: ATCC 33844, 72 h, read-out: GI
Salmonella typhimurium [10] = assay: Antimicrobial activity against Salmonella enterica subsp. enterica serovar Typhimurium ATCC 14028 assessed as growth inhibition rate at 3.8 mg/l after 72 hr by spectrophotometry; conditions: ATCC 14028, 72 h, read-out: GI; summary of the method: as §3
Staphylococcus aureus [11] = assay: Antimicrobial activity against Staphylococcus aureus ATCC 25923 assessed as growth inhibition rate at 3.8 mg/l after 72 hr by spectrophotometry; conditions: ATCC 25923, 72 h, read-out: GI
Listeria monocytogenes [12] = assay: Antimicrobial activity against Listeria monocytogenes ATCC 19111 assessed as growth inhibition rate at 3.8 mg/l after 72 hr by spectrophotometry; conditions: ATCC 19111, 72 h, read-out: GI; summary of the method: as §1

Structure (SMILES) | inhibition of growth at 1470.8 µg/mL (Listeria monocytogenes [1]) | inhibition of growth at 1470.8 µg/mL (Staphylococcus aureus [2]) | inhibition of growth at 1470.8 µg/mL (Bacillus cereus [3]) | inhibition of growth at 1470.8 µg/mL (Escherichia coli [4]) | inhibition of growth at 1470.8 µg/mL (Vibrio parahaemolyticus [5]) | inhibition of growth at 1470.8 µg/mL (Salmonella typhimurium [6]) | inhibition of growth at 3.8 µg/mL (Bacillus cereus [7]) | inhibition of growth at 3.8 µg/mL (Escherichia coli [8]) | inhibition of growth at 3.8 µg/mL (Vibrio parahaemolyticus [9]) | inhibition of growth at 3.8 µg/mL (Salmonella typhimurium [10]) | inhibition of growth at 3.8 µg/mL (Staphylococcus aureus [11]) | inhibition of growth at 3.8 µg/mL (Listeria monocytogenes [12])
C=C1CC/C=C(/C)CC[C@@H]2[C@@H]1CC2(C)C [CARYOPHYLLENE] | 7.2% | 54.7% | 32.1% | 12.8% | 26.5% | 10.2% | – | – | – | – | – | –
C=CC(C)(O)CCC=C(C)C (configuration not stated) [LINALOOL] | – | – | – | – | – | – | 8.6% | 2.1% | 0% | 8.2% | 2.6% | 0.6%
